In one test the test system is mouse Mc4r. Particulars: activation by NDP-MSH; ref Asai et al., 2013; cited from earlier work.
A further test concerns gMc4r/gMrap1. In words: cAMP-reporter gene assay, gMc4r co-expressed with gMrap1. The test is classed as cell-based, spotted gar (Lepisosteus oculatus). Particulars: Fig. 5A, vs gMc4r alone; for effect of gMrap1 co-expression on ligand sensitivity: p = 0.49 (hACTH(1–24)), p = 0.98 (NDP-MSH). The method, boiled down:
(§1)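 CHO cells (F12K, 10% FBS, 37 °C, 5% CO2) nucleofected with 2 μg each of gar receptor cDNA, with or without gar Mrap1 or Mrap2, plus CRE-luciferase. After 48 h, stimulated 4 h at 37 °C in serum-free medium with hACTH(1–24) 10−13–10−6 M or NDP-MSH 10−12–10−6 M. Luminescence read after a 5 min luciferase reagent step. Medium-only background subtracted. EC50 from Michaelis-Menten fits; triplicates.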
In general terms: A reporter such as luciferase makes a cellular process visible.

The next test relates to gMc4r. The experiment in a line: cAMP-reporter gene assay, gMc4r expressed alone. The test is classed as cell-based, spotted gar (Lepisosteus oculatus). Particulars: p = 0.11. The method, boiled down: as §1
The subject of another test is gMc5r/gMrap2. In words: cAMP-reporter gene assay, gMc5r co-expressed with gMrap2. The test is classed as cell-based, spotted gar (Lepisosteus oculatus). Particulars: Fig. 6A, 6B, vs gMc5r alone; for effect of gMrap2 co-expression on Vmax: hACTH(1–24) p = 0.001, NDP-MSH p = 0.007, T-test; for effect of gMrap2 co-expression on ligand sensitivity: hACTH(1–24) p = 0.5. The method, boiled down: as §1

The next test relates to gMc1r/gMrap1. The experiment in a line: cAMP-reporter gene assay, gMc1r co-expressed with gMrap1. In kind it is cell-based, spotted gar (Lepisosteus oculatus). Particulars: Fig. 3A, vs gMc1r alone; for effect of gMrap1 co-expression on Vmax value: hACTH(1–24) p < 0.001, NDP-MSH p = 0.02, T-test; for effect of gMrap1 co-expression on ligand sensitivity: p = 0.90 (hACTH(1–24)), p = 0.92 (NDP-MSH). The method in brief:
as §1

In the next test the test system is zebrafish Mc4r. The note with it: 2013, cited from earlier work.
The subject of a further test is hMc2r/mMrap1. The note with it: ref Liang et al., 2011; cited from earlier work.
The next test concerns gMc2r/gMrap1. In words: cAMP-reporter gene assay, gMc2r co-expressed with gMrap1. In kind it is cell-based, spotted gar (Lepisosteus oculatus). The method in brief: as §1
Another test concerns gMc5r. The experiment in a line: cAMP-reporter gene assay, gMc5r expressed alone. The test is classed as cell-based, spotted gar (Lepisosteus oculatus). The note with it: p = 0.07, T-test.
The next test relates to gMc4r/gMrap2. In words: cAMP-reporter gene assay, gMc4r co-expressed with gMrap2. In kind it is cell-based, spotted gar (Lepisosteus oculatus). Particulars: Fig. 5B; vs gMc4r alone; p < 0.001 (both ligands); T-test.
A further test concerns gMc3r/gMrap2. In words: cAMP-reporter gene assay, gMc3r co-expressed with gMrap2. Particulars: Fig. 4B, vs gMc3r alone; for effect of gMrap2 co-expression on Vmax value: hACTH(1–24) p – 0.99, NDP-MSH p > 0.001 (so in the source), T-test; for effect of gMrap2 co-expression on ligand sensitivity: p = 0.98 (both ligands). In kind it is cell-based, spotted gar (Lepisosteus oculatus).

The next test has as its system gMc3r. The experiment in a line: cAMP-reporter gene assay, gMc3r expressed alone. In kind it is cell-based, spotted gar (Lepisosteus oculatus). The note with it: p = 0.03.
The subject of a further test is gMc1r. The experiment in a line: cAMP-reporter gene assay, gMc1r expressed alone. In kind it is cell-based, spotted gar (Lepisosteus oculatus). The note with it: comparison of EC50 values, p < 0.001.
Another test relates to gMc5r/gMrap1. In words: cAMP-reporter gene assay, gMc5r co-expressed with gMrap1. In kind it is cell-based, spotted gar (Lepisosteus oculatus). The note with it: Fig. 6A, 6B, vs gMc5r alone; for effect of gMrap1 co-expression on Vmax: hACTH(1–24) p = 0.44, NDP-MSH p = 0.01, T-test; for effect of gMrap1 co-expression on ligand sensitivity: hACTH(1–24) p = 0.5, NDP-MSH p = 0.64. The method, boiled down: as §1

A further test deals with gMc3r/gMrap1. The experiment in a line: cAMP-reporter gene assay, gMc3r co-expressed with gMrap1. The test is classed as cell-based, spotted gar (Lepisosteus oculatus). The note with it: Fig. 4A, vs gMc3r alone; for effect of gMrap1 co-expression on ligand sensitivity: p = 0.49 (hACTH(1–24)), p = 0.98 (NDP-MSH). The method in brief: as §1
In a further test the test system is gMc1r/gMrap2. In words: cAMP-reporter gene assay, gMc1r co-expressed with gMrap2. In kind it is cell-based, spotted gar (Lepisosteus oculatus). The note with it: Fig. 3B, vs gMc1r alone; for effect of gMrap2 co-expression on Vmax value: hACTH(1–24) P = 0.43, NDP-MSH p = 0.42, T-test; for effect of gMrap2 co-expression on ligand sensitivity: p = 0.12 (hACTH(1–24)), p = 0.28 (NDP-MSH). The method in brief:
as §1

Test [1] concerns Gallus gallus (chicken; c) Mc5r with cMrap1. Particulars: ref Thomas et al., 2018; cited from earlier work.
The next test deals with gMc2r. In words: cAMP-reporter gene assay, gMc2r expressed alone. In kind it is cell-based, spotted gar (Lepisosteus oculatus). The note with it: Fig. 2A; CHO cells, CRE-Luciferase, 4 h at 37 °C, 10^−13M to 10^−6M; n = 3. The method in brief: as §1
A further test relates to gMc2r/gMrap2. In words: cAMP-reporter gene assay, gMc2r co-expressed with gMrap2. The test is classed as cell-based, spotted gar (Lepisosteus oculatus). The note with it: Fig. 2A, CHO cells, CRE-Luciferase, 4 h at 37 °C, 10^−13M to 10^−6M, n = 3. The method in brief:
as §1

Another test concerns hMc2r. Particulars: ref Metherell et al., 2005; Sebag and Hinkle, 2007; cited from earlier work.
In a further test the test system is Mc2r and Mc5r orthologs. Particulars: ref Thomas et al., 2018, Dores et al., Barney et al., 2019; cited from earlier work.

Data on three substances can be found in article PMC7263024 (General and comparative endocrinology, 2019).

Entries after “also recorded” stand apart in the source; their conditions may differ.

Nle^4, D-Phe^7-α-MSH [NDP-MSH]: the “effect of Mrap2 co-expression on ligand sensitivity” value is “enhances ligand sensitivity of the receptor to activation by NDP-MSH” in the test on mouse Mc4r and “enhances ligand sensitivity of the receptor to activation by NDP-MSH” in the test on zebrafish Mc4r (activation by NDP-MSH, ref Sebag et al.). The “effect of gMrap1 co-expression on Vmax value” in the test with gMc4r/gMrap1 is recorded as “no effect on the Vmax value”; with gMc1r/gMrap1, “decrease in the Vmax value”; in the test with gMc3r/gMrap1, “no effect on the Vmax value”. For the same substance, the “effect of gMrap1 co-expression on ligand sensitivity” value was “had no effect on sensitivity to stimulation; also recorded: no statistical effect on the sensitivity of gMc4r” with gMc4r/gMrap1; “had no effect on sensitivity to stimulation; also recorded: no effect on the sensitivity of gMc1r” in the test on gMc1r/gMrap1; “had no effect on sensitivity to stimulation; also recorded: no effect, either positive or negative, on the sensitivity of the receptor” in the test with gMc5r/gMrap1; “had no effect on sensitivity to stimulation” with gMc3r/gMrap1. Besides, the “efficacy of hACTH(1–24) compared with NDP-MSH” value in the test on gMc4r is “can be activated with equal efficacy”. The “effect of gMrap2 co-expression on Vmax” value with gMc5r/gMrap2 is “increase in Vmax”; in the test on gMc4r/gMrap2 it was “statistically higher than the Vmax for the dose response curve when gMc4r was expressed alone; also recorded: comparable in magnitude to the Vmax value for the gMc4r/gMrap2 cells stimulated hACTH(1–24); also recorded: the amplitude of stimulation (Vmax) also increased for both ligands”. The “effect of gMrap2 co-expression on ligand sensitivity” value in the test on gMc5r/gMrap2 is given as “did not increase sensitivity; also recorded: no effect, either positive or negative, on the sensitivity of the receptor”; with gMc3r/gMrap2, “no effect either positive or negative on the sensitivity of gMc3r”; in the test on gMc1r/gMrap2, “no effect, in either a positive or negative manner, on the sensitivity of gMc1r”. Further, the “response to NDP-MSH” value in the test with hMc2r/mMrap1 was “did not evoke a response”. Also, the “activation of gMc2r/gMrap1 by NDP-MSH” value with gMc2r/gMrap1 (Fig. 2B, CHO cells, 4 h at 37 °C, 10^−12M to 10^−6M, n = 3) was “low level of activation (only at 10^−7M and 10^−6M); also recorded: activation was observed, but only at concentrations of 10^−7 M and 10^−6M; also recorded: weak activation only at 10 ^7M and 10^−6M; also recorded: could be activated to a limited degree by NDP-MSH at concentrations of 10^−7M and 10^−6M”. Besides, the “degree of stimulation relative to stimulation at saturation by hACTH(1–24)” value with gMc2r/gMrap1 (NDP-MSH at 10^−6 M vs 10^−9M hACTH(1–24), Fig. 2B) is “roughly 40%”. In addition, in the test on gMc5r, the “EC50 of NDP-MSH compared with hACTH (1–24)” value is “not statistically different from stimulation with hACTH (1–24)”. Also, the “effect of gMrap2 co-expression on Vmax value” in the test with gMc3r/gMrap2 was “decrease in the Vmax value”; in the test on gMc1r/gMrap2, “no effect on the Vmax value”. In addition, the “sensitivity to NDP-MSH compared with hACTH(1–24)” value in the test with gMc3r was “higher sensitivity for stimulation by NDP-MSH than by stimulation with hACTH(1–24)”; in the test with gMc1r it was “much more sensitive to stimulation by NDP-MSH than to stimulation by hACTH(1–24)”. Also, in the test on gMc5r/gMrap1, the “effect of gMrap1 co-expression on Vmax” value was “increase in Vmax”.
As to “hACTH(1–24): Human (h) ACTH(1–24), purchased from Sigma-Aldrich; 96% primary sequence identity with gACTH(1–24)”, the “effect of gMrap1 co-expression on Vmax value” in the test with gMc4r/gMrap1 is “no effect on the Vmax value”; in the test on gMc1r/gMrap1 it was “decrease in the Vmax value”; in the test on gMc3r/gMrap1, “no effect on the Vmax value”. The “effect of gMrap1 co-expression on ligand sensitivity” value with gMc4r/gMrap1 was “had no effect on sensitivity to stimulation; also recorded: no statistical effect on the sensitivity of gMc4r”; in the test with gMc1r/gMrap1, “had no effect on sensitivity to stimulation”; with gMc5r/gMrap1, “had no effect on sensitivity to stimulation; also recorded: negligible shift in sensitivity; also recorded: no effect, either positive or negative, on the sensitivity of the receptor”; in the test with gMc3r/gMrap1, “had no effect on sensitivity to stimulation”; in the test with gMc3r/gMrap1 (listed as hACTH (1–24)), “no effect either positive or negative on sensitivity”. Besides, the “efficacy of hACTH(1–24) compared with NDP-MSH” value in the test with gMc4r is “can be activated with equal efficacy”. In addition, the “effect of gMrap2 co-expression on Vmax” value with gMc5r/gMrap2 was “increase in the Vmax value”; in the test on gMc4r/gMrap2, “statistically higher than the Vmax for the dose response curve when gMc4r was expressed alone; also recorded: the amplitude of stimulation (Vmax) also increased for both ligands”. For the same substance, the “effect of gMrap2 co-expression on ligand sensitivity” value in the test on gMc5r/gMrap2 is “did not affect sensitivity; also recorded: no effect, either positive or negative, on the sensitivity of the receptor”; in the test on gMc3r/gMrap2, “no effect either positive or negative on the sensitivity of gMc3r”; with gMc1r/gMrap2 it was “no effect, in either a positive or negative manner, on the sensitivity of gMc1r”. Also, in [1], the “effect of cMrap1 co-expression on sensitivity to stimulation” value is recorded as “significantly increased the sensitivity”. In the test with gMc2r/gMrap1 (Fig. 2A, CHO cells, CRE-Luciferase, 4 h at 37 °C, n = 3), the “activation of gMc2r co-expressed with gMrap1 by hACTH(1–24)” value is “obligatory requirement for co-expression with gMrap1 in order for the receptor to be activated by hACTH(1–24); also recorded: activation of the receptor was recovered”. Besides, the “concentration at which activation reached saturation” value with gMc2r/gMrap1 (Fig. 2B, CHO cells, 4 h at 37 °C) is reported as 10^−9 M. In addition, the “effect of gMrap2 co-expression on Vmax value” with gMc3r/gMrap2 and with gMc1r/gMrap2 was “no effect on the Vmax value” in each case. Also, the “effect of gMrap1 co-expression on Vmax” value with gMc5r/gMrap1 is “no change in the Vmax value”. Moreover, the “activation of gMc2r expressed alone by hACTH(1–24)” value in the test with gMc2r was “activation of gMc2r did not occur when the receptor was expressed alone; also recorded: did not result in activation of the receptor; also recorded: no activation when expressed alone”. In addition, the “activation of gMc2r co-expressed with gMrap2” value with gMc2r/gMrap2 was “activation did not occur; also recorded: gMrap2 did not facilitate activation of gMc2r”; in the test with gMc2r/gMrap2 (listed as hACTH (1–24)), “there was no activation”.
For ACTH, the “effect of Mrap2 co-expression on sensitivity for activation by ACTH” value with zebrafish Mc4r (ref Josep Agulleiro et al.) is recorded as “sensitivity for activation by ACTH increases as well”. Further, the “stimulation of hMc2r/Mrap1 by ACTH” value with hMc2r is on record as “in the correct configuration to be stimulated by ACTH”. In addition, the “effect of Mrap1 co-expression on sensitivity to stimulation by ACTH” value in the test with Mc2r and Mc5r orthologs is “enhanced sensitivity to stimulation by ACTH”.
